For data set [1], the system named is Plasmodium cynomolgi. In words: Antimalarial activity against Plasmodium cynomolgi infected in rhesus monkey at 10 mg/kg. The class given is functional, organism-based. More on the design: dose 10 mg/kg. The gist of the method: (§1)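 Radical curative test in rhesus monkeys infected with P. cynomolgi, with compounds given at 0.5, 1 or 10 mg/kg. The read-out is either cures per number of animals treated or the day of relapse for animals not cured.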

A further data set is filed under the species Mus musculus. Description: Toxicity in mouse. The settings on record: in vivo.
Another data set concerns Plasmodium berghei. Description: Antimalarial activity against Plasmodium berghei infected in mouse at 320 to 640 mg/kg.
The test system of data set [2] is Plasmodium cynomolgi. In words: Antimalarial activity against Plasmodium cynomolgi infected in rhesus monkey at 0.5 mg/kg. The class given is functional, organism-based. Details: dose 0.5 mg/kg. The gist of the method:
as §1

The test system of data set [3] is Plasmodium cynomolgi. Description: Antimalarial activity against Plasmodium cynomolgi infected in rhesus monkey at 1 mg/kg. The class given is functional, organism-based. Details: dose 1 mg/kg. The gist of the method:
as §1

Another data set concerns Rhesus monkey. In words: Toxicity in rhesus monkey at 160 mg/kg. The class given is organism-based, Macaca mulatta. More on the design: dose 160 mg/kg. Conditions: in vivo.

The structures appear in SMILES notation. The source made the active and inactive calls. No cut-off for these calls is given here.

Turning to `COc1cc(NC(C)CCCN)c2ncccc2c1Sc1ccc2ccccc2c1` (stereo unspecified), in the data set with Plasmodium cynomolgi [1], the outcome was Active.
`COc1ccc(Sc2c(OC)cc(NC(C)CCCN)c3ncccc23)cc1.O=C(O)CC(O)(CC(=O)O)C(=O)O` (stereo unspecified): the Activity result in the data set listed under Mus musculus is “Non-toxic”. Besides, in the data set with Plasmodium berghei, the outcome was Active.
As for `COc1cc(NC(C)CCCN)c2ncccc2c1Sc1ccc(Cl)cc1` (stereo unspecified), in the data set with Plasmodium cynomolgi [2], the outcome was inactive. In the data set on Plasmodium cynomolgi [1], the outcome was Active.
Regarding `COc1cc(NC(C)CCCN)c2ncccc2c1Sc1ccc(Cl)c(Cl)c1` (stereo unspecified), the result in the data set on Plasmodium cynomolgi [1] was Active.
Same read-out and setting: the value for `COc1cc(NC(C)CCCN)c2ncccc2c1Sc1cccc(Cl)c1` (stereo unspecified) was “Active”.
Consider `COc1cc(NC(C)CCCN)c2ncccc2c1Sc1cccc(C(F)(F)F)c1` (stereo unspecified), for which the outcome with Plasmodium cynomolgi [3] was Active.
In the case of `COc1cc(NC(C)CCCN)c2ncccc2c1Sc1ccccc1Cl` (stereo unspecified), the result with Plasmodium cynomolgi [1] was Active.
On to `COc1cc(NC(C)CCCN)c2ncccc2c1Sc1cc(Cl)ccc1Cl` (stereo unspecified), for which the outcome in the data set on Plasmodium cynomolgi [1] was Active.
Regarding `COc1cc(NC(C)CCCN)c2ncccc2c1.O=P(O)(O)O.O=P(O)(O)O` (stereo unspecified) [PRIMAQUINE PHOSPHATE], in the data set on Rhesus monkey, the Activity entry is given as “Toxic”.

The values above are taken from ChEMBL document CHEMBL3244103, “Modifications of primiaquine as antimalarials. 2. 5-Phenylthio and 5-anilino derivatives of primaquine” (J Med Chem, 1978).
